ChEMBL document CHEMBL1138199, “Identification of compounds with anti-West Nile Virus activity” (J Med Chem, 2006)

Tests used:
BHK-21 [1] = experiment: Cytotoxicity against BHK21 cell line by MTT assay; type: functional; details: Mesocricetus auratus
Outline: (§1)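 MTT cytotoxicity assay run in BHK-21 and Vero cells on compounds giving >50% Rluc inhibition in the primary screens; CC50 reported in µM.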

West Nile virus [2] = experiment: Inhibition of West Nile viral Rluc-Neo-Rep in BHK21 cell line; type: functional, organism-based; details: BHK-21
Outline: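 BHK-21 cell line stably carrying Rluc-Neo-Rep replicon; inhibition read as suppression of Renilla luciferase signal. Initial screen at 30 µM, 1% DMSO final; EC50 (µM) then determined.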

[3] = Therapeutic index (CC50/EC50) in BHK21 cells; type: cell-based, BHK-21; details: hamster, read-out: Ratio CC50/EC50
Outline: (§2)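 TI computed as CC50/EC50, using MTT CC50 and replicon EC50 in BHK-21 cells, or MTT CC50 and Rluc-FL-WNV EC50 in Vero cells.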

West Nile virus [4] = experiment: Inhibition of Rluc-FL-WNV replicon in Vero cells; type: functional, organism-based
Outline: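 Vero cells infected with full-length WNV carrying Renilla luciferase reporter (Rluc-FL-WNV), covering entry, replication and assembly; inhibition read as suppression of luciferase signal. Compounds first screened at 30 µM in 1% DMSO final, then EC50 (µM) determined.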

Vero = experiment: Cytotoxicity against Vero cells by MTT assay; type: functional; details: Chlorocebus sabaeus; outline: as §1
[5] = Therapeutic index (CC50/EC50) in Vero cells; type: cell-based; details: monkey, read-out: Ratio CC50/EC50; outline: as §2
BHK-21 [6] = experiment: Inhibition of West Nile virus VLP replicon in BHK21 cell line; type: functional, cell-based; details: Mesocricetus auratus
Outline: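 Naive BHK-21 cells infected with virus-like particles, made by expressing WNV structural proteins in cells carrying the Rluc-Neo-Rep replicon, which package replicon RNA. This captures entry and replication but not assembly. Inhibition is read as suppression of Renilla luciferase signal. Compounds were given in 1% DMSO final, and EC50 is in µM.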

SMILES	CC50 (BHK-21 [1])	EC50 (West Nile virus [2])	selectivity ratio [3]	EC50 (West Nile virus [4])	CC50 (Vero)	selectivity ratio [5]	EC50 (BHK-21 [6])
CC(C)(C)C(=O)N1N=C(c2cccs2)CC1c1ccc(Cl)cc1 (stereo not drawn)	90 µM	60 µM	1.5	–	–	–	–
COc1ccc(C2CC(c3cccs3)=NN2C(=O)Cc2ccc(Cl)cc2)cc1 (stereo not drawn)	> 300 µM	30 µM	> 10	–	–	–	–
CC(C)(C)C(=O)N1N=C(C(C)(C)C)CC1c1ccc(Cl)cc1 (stereo not drawn)	60 µM	27 µM	2.2	–	–	–	–
CN1CCN(C(=O)c2ccc3nc4ccccc4c(NC4CCN(Cc5ccccc5)CC4)c3c2)CC1	100 µM	28 µM	3.6	25 µM	80 µM	3.2	25 µM
CN1CCN(C(=O)c2ccc3nc4ccccc4c(Oc4ccccc4)c3c2)CC1	100 µM	21 µM	4.7	20 µM	80 µM	4	20 µM
CN1CCN(c2cc(-c3ccc(C(C)(C)C)cc3)c3ccccc3n2)CC1	110 µM	17 µM	6.5	30 µM	25 µM	0.8	20 µM
CN1CCN(Cc2ccc3c(c2)Oc2ccccc2C3)CC1	200 µM	> 30 µM	< 6.7	> 30 µM	90 µM	< 3	28 µM
O=C(c1ccccc1)N1N=C(c2ccccc2)CC1c1ccc(Cl)cc1 (stereo not drawn)	250 µM	20 µM	12.5	–	–	–	–
O=C(Cc1ccc(Cl)cc1)N1N=C(c2cccs2)CC1c1ccc(Cl)cc1 (stereo not drawn)	> 300 µM	19 µM	> 16	–	–	–	–
O=C(Cc1ccc(Cl)cc1)N1N=C(c2cccs2)CC1c1ccc(Br)cc1 (stereo not drawn)	> 300 µM	19 µM	> 16	–	–	–	–
O=C(c1ccccc1)N1N=C(c2cccs2)CC1c1ccc([N+](=O)[O-])cc1 (stereo not drawn)	> 300 µM	200 µM	> 1.5	–	–	–	–
O=C(c1ccccc1)N1N=C(c2cccs2)CC1c1ccc(F)cc1 (stereo not drawn)	100 µM	59 µM	1.7	–	–	–	–
CCN(CC)C(=O)c1cccc2c(NC3CCN(Cc4ccccc4)CC3)c3ccccc3nc12	350 µM	8 µM	44	22 µM	75 µM	3.4	20 µM
COc1ccc(C2CC(c3cccs3)=NN2C(=O)c2ccccc2)cc1 (stereo not drawn)	> 300 µM	63 µM	> 4.8	> 30 µM	–	–	–
CN1CCN(C(=O)c2ccc3c(NCCc4c[nH]c5ccccc45)c4ccccc4nc3c2)CC1	150 µM	13.7 µM	11	> 30 µM	45 µM	< 1.5	10 µM
O=C(c1cccc2c(NC3CCN(Cc4ccccc4)CC3)c3ccccc3nc12)N1CCOCC1	300 µM	20 µM	15	> 30 µM	90 µM	< 3	20 µM
CC(C)(C)C1=NN(C(=O)c2ccccc2)C(c2ccc(Cl)cc2)C1 (stereo not drawn)	65 µM	57 µM	1.1	–	–	–	–

SMILES	CC50 (BHK-21 [1])	EC50 (West Nile virus [2])	selectivity ratio [3]	EC50 (West Nile virus [4])	CC50 (Vero)	selectivity ratio [5]	EC50 (BHK-21 [6])
CN1CCN(C(=O)c2ccc3c(NC4CCN(Cc5ccccc5)CC4)c4ccccc4nc3c2)CC1	150 µM	15.5 µM	9.7	30 µM	80 µM	2.7	8 µM
CN1CCN(C(=O)c2ccc3c(Oc4ccccc4)c4ccccc4nc3c2)CC1	100 µM	28 µM	3.6	28 µM	40 µM	1.4	18 µM
CCN(CC)C(=O)c1ccc2c(NC3CCN(Cc4ccccc4)CC3)c3ccccc3nc2c1	150 µM	12.5 µM	12	20 µM	55 µM	2.7	6 µM
CN1CCN(c2cc(-c3ccc(C(C)(C)C)cc3)nc3ccccc23)CC1	50 µM	14.5 µM	3.4	15 µM	20 µM	1.3	8 µM
O=C(c1ccc([N+](=O)[O-])cc1)N1N=C(c2cccs2)CC1c1ccc(Cl)cc1 (stereo not drawn)	> 300 µM	225 µM	> 1.3	–	–	–	–
O=C(Cc1ccccc1)N1N=C(c2cccs2)CC1c1ccc(Cl)cc1 (stereo not drawn)	65 µM	20 µM	3.3	–	–	–	–
O=C(c1cccc2c(NCCc3c[nH]c4ccccc34)c3ccccc3nc12)N1CCOCC1	250 µM	20 µM	13	> 30 µM	60 µM	< 2	23 µM
O=C(c1ccccc1)N1N=C(c2ccc(Br)s2)CC1c1ccc(Cl)cc1 (stereo not drawn)	> 300 µM	17 µM	> 18	–	–	–	–
O=C(c1cccc2c(Oc3ccccc3)c3ccccc3nc12)N1CCOCC1	155 µM	> 30 µM	< 5.1	22 µM	45 µM	2	> 30 µM
CCN(CC)C(=O)c1ccc2c(NCCc3c[nH]c4ccccc34)c3ccccc3nc2c1	125 µM	7 µM	18	25 µM	45 µM	1.8	7 µM
CCN(CC)C(=O)c1cccc2c(NCCc3c[nH]c4ccccc34)c3ccccc3nc12	150 µM	9.2 µM	16	20 µM	50 µM	2.5	9 µM
CCN(CC)C(=O)c1ccc2nc3ccccc3c(NC3CCN(Cc4ccccc4)CC3)c2c1	120 µM	22 µM	5.4	20 µM	50 µM	2.5	22 µM
CN1CCN(C(=O)c2cccc3c(Oc4ccccc4)c4ccccc4nc23)CC1	150 µM	20 µM	7.5	20 µM	50 µM	2.5	20 µM
CN1CCN(Cc2ccc3c(c2)Oc2ccccc2C3O)CC1 (stereo not drawn)	325 µM	13.5 µM	24	10 µM	50 µM	5	4 µM
O=C(Cc1ccc(Cl)cc1)N1N=C(c2ccco2)CC1c1ccc(Br)cc1 (stereo not drawn)	> 300 µM	20 µM	> 15	–	–	–	–
O=C(c1ccccc1)N1N=C(c2cccs2)CC1c1ccc(Br)cc1 (stereo not drawn)	> 300 µM	25 µM	> 12	> 30 µM	–	–	–
